According to ChEMBL document CHEMBL4138082 (Eur J Med Chem, 2017):

Key:
HepG2 [1] = assay: Induction of apoptosis in human HepG2 cells assessed as cell population with mitochondrial membrane potential loss at 0.0625 uM measured after 48 hrs by JC-1 staining based flow cytometry (reference value: 1.49%); assay type: functional
Outline: (§1)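 HepG-2 cells were exposed 48 h to 0.0625, 0.125 or 0.25 µM or to vehicle, then washed in PBS and stained with JC-1 in the dark. Red aggregate versus green monomer fluorescence was measured by flow cytometry to give the percentages of cells with healthy versus collapsed mitochondrial membrane potential.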

HepG2 [2] = assay: Cell cycle arrest in human HepG2 cells assessed as G2 phase accumulation at 0.125 uM after 48 hrs by propidium iodide staining based flow cytometry (reference value: 23.38%); assay type: functional
Outline: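 HepG-2 cells were plated and grown 24 h at 37 °C, then treated 48 h at 0, 0.0625, 0.125 or 0.25 µM, with 0.1% DMSO as control. Cells were fixed overnight in 70% ethanol at 4 °C, treated with RNase A and stained with propidium iodide. DNA content was measured by flow cytometry to give cell-cycle phase distribution.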

HepG2 [3] = assay: Cell cycle arrest in human HepG2 cells assessed as G1 phase accumulation at 0.0625 uM after 48 hrs in presence of hemoglobin by propidium iodide staining based flow cytometry (reference value: 52.93%); assay type: functional
HepG2 [4] = assay: Induction of apoptosis in human HepG2 cells assessed as necrotic cells at 0.125 uM after 48 hrs by Annexin V-APC/7-AAD staining based flow cytometry (reference value: 2.40%); assay type: functional
L02 = assay: Cytotoxicity against human L02 cells assessed as reduction in cell viability after 72 hrs by MTT assay; assay type: cell-based; conditions: L02, 72 h
Outline: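 MTT assay. Cells were seeded and grown 24 h at 37 °C in 5% CO2, then exposed to compound or left untreated for 72 h. MTT (5 mg/mL stock) was added for 4 h and the formazan dissolved in DMSO. OD was read at 570 nm. IC50 is the concentration giving 50% growth inhibition, reported as mean ± SD of three independent experiments. Vehicle reference was 0.1% DMSO.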

HepG2 [5] = assay: Cell cycle arrest in human HepG2 cells assessed as S phase accumulation at 0.0625 uM after 48 hrs in presence of hemoglobin by propidium iodide staining based flow cytometry (reference value: 36.40%); assay type: functional
HepG2 [6] = assay: Induction of apoptosis in human HepG2 cells assessed as cell population with intact mitochondrial membrane potential at 0.0625 uM measured after 48 hrs by JC-1 staining based flow cytometry (reference value: 98.51%); assay type: functional; outline: as §1

C[C@H]1CCC/C=C/[C@@H]2C[C@H](OC(=O)CCCC(=O)OCCOc3no[n+]([O-])c3S(=O)(=O)c3ccccc3)C[C@H]2[C@H](OC(=O)CCCC(=O)OCCOc2no[n+]([O-])c2S(=O)(=O)c2ccccc2)/C=C/C(=O)O1
Activity (HepG2 [1]): 16.58%
Activity (HepG2 [2]): 17%
Activity (HepG2 [3]): 68.06%
Activity (HepG2 [4]): 2.4%
IC50 (L02): 6 µM
Activity (HepG2 [5]): 24.74%
Activity (HepG2 [6]): 83.42%
